Experimental data published in the EternaBench riboswitch data.

Tested on: MS2 coat protein
Experiment: apparent Kd, MS2 coat protein; higher = weaker binding; RNA-MaP array; FMN 200 µM where present
Outline: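 Stalled E. coli RNA polymerase transcribed the designs on Illumina sequencing-chip clusters. SNAP-549-labelled MS2 coat protein was titrated from 0.7 or 1.5 nM, doubling to 3 µM, without and then with constant ligand, in 100 mM Tris-HCl pH 7.5, 80 mM KCl, 4 mM MgCl2, BSA, DTT, yeast tRNA and Tween-20. Per-cluster binding curves were fitted to green signal normalised to red-channel RNA signal and control-cluster median Fmax. The apparent Kd is the median of the filtered fits.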

[1] = designed as: ON switch for flavin mononucleotide, no ligand
[2] = ligand present: flavin mononucleotide, designed as: ON switch for flavin mononucleotide
[3] = designed as: OFF switch for flavin mononucleotide, no ligand
[4] = ligand present: flavin mononucleotide, designed as: OFF switch for flavin mononucleotide

Sequence	apparent Kd [1] [nM]	apparent Kd [2] [nM]	apparent Kd [3] [nM]	apparent Kd [4] [nM]
GGACAUGUCGUCUACAUGAGGAUCACCCAUGUCGAUAGACAUGAGGAUAUCGAUAAGAAUUGUAUCGAGAAGGUAUGUAGGUCC	18.7	24.9	–	–
CCGGUUGGCGCAGGAUAUACAUGAGGAUCACCCAUGUUGAUGAGGAUCACCCAUCAGUUUUUGUUGUAGAAGGGUGGCCCGGCC	–	–	23.1	19.3
GGUUGACAAAGUCAACCAUUACGAACAUGAGGAUCACCCAUGUAGGAUAUGCUACUCAAAGAGUAGCAGAAGGACAUGUGUCUU	–	–	30.1	147
AACGUGUAAGGAUAUGCUGCUCGUCACAAAAGUGAUGAGUAGCAGAAGGUACAUGAGGAUCACCCAUGUAAAGA	–	–	35.4	73.8
UUUAGUAUCUAGGAUAUCUAGUACAUAGUAUCUAGAGAAGGAGAUACAUGAGGAUCACCCAUGUUCUGUGUUCU	–	–	23.4	58.4
UUCAACGAUGAAGGAUAUCUAUAAACAUGAGGACAUGAGGAUCACCCAUGUUGAUCACCCAUGUAGGAGAAGGUCAACAUGAGG	220	68.2	–	–
GAGUGCUGAGGAUAUACAUGAGGAUCACCCAUGUGCUUCAGCUAGGAGACUAGCAUUGGUAGAAGGUAGUACUC	–	–	11.7	15.4
GUUACACAUGAGGAUCACCCAUGUAAGGAUAUGCUGCGGUCGCGCUGACGUGACUGCAGCAGAAGGUACAAUUG	–	–	84.7	88.6
UGAAAACAUGAGGAUCACCCAUGUCUAGGAGAUCGAGGAUAUGGGCCGGCACUAGGCGGGCCAGAAGGCGAAAAGU	60.8	26.6	–	–
GGCCCGCGCGUGAGGAUAUGCUGAUACUAGGAUCAGCAGAAGGCACAUGAGGAUCACCCAUGUCCAACUUGUCU	–	–	28.9	36.4
UACAUGAGGAUCACCCAUGUUUUGUCGUGUAUGGUAUUUAUCUAGGAUAUCAAUCUAUGUAUUUAUGAGAAGGAGAAUAUUAAU	–	–	41.8	37.3
ACAUGAGGAUCACCCAUGUAGAAUGAAGAAGGUAGAUACUUGAGGCUCACCCAUGUACAUAGGACUAAGGAUAUUCUAAUAAUU	25	22	–	–
CUCUCACAUGAGGAUCACCCAUGUCCACCUCCGUGAGGAUAUAGAUAAUAAAUACAUUUACUAGAAGGCGCAUCCC	285	298	–	–
GAAUGCCUGUCGAUGCUCGACAUGAGGAUCACCCAUGUAUAGCAGGAUAUGCAGAACUGACUCGUGCAGAAGGGCUAUACCUAA	–	–	18.8	47.7
AACAAUCUAUCUGAGGAUAUCAUGAAAAAAACAUGAGGAUCACCCAUGUGCAGGAAAACUGCAUAUGAGAAGGCAGAUAGAUUGG	618	31.6	–	–
GGUAGACAAAGUCUACCAUUACGAACAUGAGGAUCACCCAUGUAGGAUAUGCUACUCAAAGAGUAGCAGAAGGACAUGUGUCUU	–	–	29.8	143
AAAACGUGAGGAUAUGCACCAACCAAGGUUUUUCGGGUACGACAUGAGGAUCACCCAUGUAGAAGGCACGAAAA	–	–	16.2	12.9
AAAAUAAGAACAGGAUAUGUGGGUUCGAAAAGCAAAGCUUUCCACAUGAGGAUCACCCAUGUGCCACAGAAGGGUUCGGGUGAU	69.1	27.4	–	–

Sequence	apparent Kd [1] [nM]	apparent Kd [2] [nM]	apparent Kd [3] [nM]	apparent Kd [4] [nM]
AGGUAAGACUUAAUUGUGCUGGUGAGAAGGCUACUGGUUGUGGUCUACAUGAGGAUCACCCAUGUUGAGGAUAUCAUCGGUAUC	–	–	606	72.7
UAAUAAUUAUGAGGAUAUAUACAACAUGAGGAUCACCCAUGUACCCAUGUAGUAGAAGGCAUAUUUUUAGUUAAUAAUAUAACU	82.2	33	–	–
GCAGCGUAUGUAGGAUAUCGGUCAGUUUCUGAUCGAGAAGGACAUGAGGAUCACCCAUGUAUAUUCUAGCGUGAGCUAGGCUGC	–	–	18.2	25.5
UGGCGUAUCGAAGGAUAUCUGGGCUUACUCGGAGGAUCGACAUGAGGAUCACCCAUGUAUGACCAAGAGAAGGUCGAGGACGUA	–	–	141	253
CUGGUGUGAGGAUAUCAGGACACGCCCGCGGACGUGUCAAAUGAGAAGGCACAUGAGGAUCACCCAUGUGGGAC	–	–	33.4	166
UUCUUGGCAGGAUAUGCUCUUUUAGACAUGAGGAUCACCCAUGUGUUUAUUCUUUUUUUUGCAGAAGGGCCUUAAU	–	–	93.9	88.8
GUAGCAACAUGAGGAUCACCCAUGUAGGAUAUCGCUAUUGUAAUCAUGUUACAUGAUUACAAUAGCGAGAAGGACGUGAGCUAC	–	–	8.43	11.4
GAUACACAUGAGGAUCACCCAUGUGAGGAUAUGAUACUAUGUACUUCGGUACAUAGUAUCAGAAGGCACAUUGA	–	–	47.6	76.8
GCAUGUUGGUAGGAUAUGCAGCGAAAACCGCGAGUAGAAGGAUUGACAUGAGGAUCACCCAUGUGAACCUAAGG	–	–	27.1	59.2
AUAAAACAAAACCACACAUGAGGAUCACCCAUGUCAAGAUUACAGGAUAUCCAGCAGAGAUGCAUGGAGAAGGGUGAUCCCAAA	37.1	56.5	–	–
CCGAGAUGUGCAGGAUAUCAGGAUACGGUCCGCUGAGAAGGGCACAUGAGGAUCACCCAUGUGUGCGCAUAGGUGAAAGGCUUU	–	–	285	154
UUGGGACAUGAGGAUCACCCAUGUAAGGAUAUUGGCGCGCCGGCUCUGUCUGUUCCGCCGAGAAGGUACACGUU	–	–	104	173
AGUACCAUGUAGAAGGGAUAUCUGAUUCAGAUAUCAGGAUAUACAUGAGGAUCACCCAUGUAAAUGUACUGCACGAGAGUGCAA	–	–	14.7	50.2
UGUAUGGACAGAGGAUAUACGGAUAGGAUCUACUAUCAAACAAGUCCUACAUGAGGAUCACCCAUGUAGAAGGCUGUCCAUACU	–	–	16.4	22.7
GUUGCUACUGAGGAUAUUAUUUUAUUCGACUGAUAAGAAGGCAGUACAUGAGGAUCACCCAUGUGGGUAGCCAG	–	–	23.8	67.8
GGAUCCAACACAGGAUAUGCUGGACUUUGUCCAGCAGAAGGGUGACAUGAGGAUCACCCAUGUAAUAGGAUCCAUAUAUUUAAU	624	198	–	–
GCCAGCUAUGUAGGAUAUGCGCGGCGAGCCUGUGCAGAAGGACAUGAGGAUCACCCAUGUGUUGCGGUCUGAGUACUGAUCGCC	–	–	36.1	160
CUAGAAAGGACAGGAUAUCGGGAUCGAACACCCGACAUGAGGAUCACCCAUGUCGCAAAUGAUAGCGAGAAGGGUCGGACACAA	57	18.6	–	–
